The full list was thinned out, with hits kept by preference.
CHOP inhibitor: blocks CHOP induction under ER stress; CHO-K1 CHOP-promoter luciferase, tunicamycin-induced, 15-18 h; AID 2732; 3.8% of 220,000 active; inhibition, % at 10 µM;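 active = compounds that reduced the stress-induced luciferase reporter signal by more than about 70% of percent inhibition, limit read from the data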;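 also: 0% = tunicamycin plus vehicle and 100% = wells without tunicamycin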
Jurkat NFkB inh: inhibitors of the PMA/ionomycin-induced NF-kB reporter in Jurkat cells. AID 435003. 0.53% of 330,000 active. inhibition, % at 4 µM. PMA/ionomycin-induced NF-kB luciferase reporter, luminescence; in the data active = inhibition above about 50%
697 NFkB inh: inhibitors of the PMA/ionomycin-induced NF-kB reporter in 697 B cells; 697 B-cell NF-kB luciferase reporter, 16 h; inhibition, % at 4 µM; 0.33% of 330,000 active; in the data active = inhibition above about 35%
UPR XBP1 act: activators of adaptive arm of unfolded protein response (XBP1); AID 463104; activation, % at 20 µM; CHO-XBP1 luciferase reporter, IRE1-XBP1 UPR activation, luminescence; percent of tunicamycin response, DMSO as zero; 0.33% of 330,000 active;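 active = versus positive control, 20 µM dose yields 30% or more activation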;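 also: 100% = tunicamycin at 10 µg/mL and 0% = DMSO only wells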
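Material: IRE1-XBP1 luciferase reporter CHO line / Quantity: one thousand reporter cells per well / Buffer or medium: F12 with 10% serum / Compound: 20 µM single concentration, DMSO 1% / Times: 6 h treatment, 37 °C / Detection: Steady-Glo luciferase glow luminescence, 10 min after reagent addition / Benchmarks: tunicamycin high, DMSO low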
CHOP UPR activ: apoptotic UPR (CHOP) activation | CHO-CHOP luciferase reporter, luminescence; percent of tunicamycin response over DMSO baseline | activation, % at 10 µM | 0.34% of 330,000 active | AID 449763;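 active = at 10 µM dose, activation of 40% or more, normalized to positive control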;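 also: 100% = tunicamycin at 10 µg/mL and 0% = DMSO alone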
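Test system: CHO-CHOP cells, stable luciferase reporter of PERK-eIF2a-CHOP signalling | Quantity: 500 CHO-CHOP cells per well | Buffer or medium: F12 plus 10% serum | Compound dosing: 10 µM single point, 0.5% DMSO | Schedule: 6 h compound treatment, 37 °C | Signal: Luciferase luminescence | Control set: Tunicamycin high control, DMSO low control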
* = called active by the depositor; . = no result shown.

SMILES	CHOP inhibitor	Jurkat NFkB inh	697 NFkB inh	UPR XBP1 act	CHOP UPR activ
Cn1nc(-c2ccc(Cl)cc2)c2cc(C(=O)N3CCN(c4ccccn4)CC3)sc21	89.9*	11.1	-17.2	4.5	3.7
O=C(NC1CCCCC1)C(c1ccc(F)cc1)N(Cc1ccco1)C(=O)Cn1nnc2ccccc21 (stereo not given)	74.0*	4.9	7.9	0.4	0.3
CCOC(=O)c1c(-c2ccccc2)oc2ccc(O)cc12	.	3.9	10.0	1.4	0.3
O=C(Nc1nnc(-c2ccc(Cl)cc2)o1)Nc1ccccc1Cl	45.2	4.7	-5.4	-0.2	2.6
COc1ccc2cc(C(c3nnnn3CCc3ccccc3)N3CCCC(C)C3)c(=O)[nH]c2c1 (stereo not given)	86.8*	-13.1	-2.1	-3.9	-2.0
COCCn1c(=NC(=O)c2ccc(S(=O)(=O)N3CCc4ccccc4C3)cc2)sc2cc(S(N)(=O)=O)ccc21	23.5	-3.5	1.8	-1.1	2.2
CN1C(C(=O)c2ccccc2)=C(N)c2ccccc2S1(=O)=O	-2.1	0.8	-10.1	-1.7	0.2
Cc1nc(C)c(-c2ccc(SCC(=O)Nc3cccc(Cl)c3C)nn2)s1	.	-0.9	13.5	-1.2	-0.4
Cc1cccc(NC(=O)c2cc([N+](=O)[O-])ccc2NC2CCCCC2)c1	72.9*	1.9	18.4	1.1	3.2
Cc1ccc(-c2nnn(CC(=O)N(c3cccc(F)c3)C(C(=O)NC(C)(C)C)c3ccco3)n2)o1 (stereo not given)	94.9*	24.0	26.6	0.8	-2.1
COc1cc([N+](=O)[O-])cc(CN2CCCCC2)c1O	-87.2	6.3	27.5	0.6	-0.5
COc1cccc(C2=Nn3c(nnc3-c3ccccc3O)SC2)c1	69.7	5.5	-21.7	3.5	0.3
CCOC(=O)CN(C(=O)CSc1nnc2c(n1)[nH]c1c(C)cc(C)cc12)c1ccccc1	82.2*	.	.	.	.
Cc1cc(NC(=O)/C=C/c2ccc(Cl)cc2)no1	-5.2	21.1	-112.7	1.9	9.9
N#Cc1ccccc1Sc1ccccc1C(=O)NCC(c1ccco1)N1CCCC1 (stereo not given)	.	0.6	-3.2	0.1	-0.5
CCOC(=O)c1c(C)[nH]c(C)c1S(=O)(=O)NCc1ccccc1C	.	1.1	-12.5	-3.3	-0.7
COc1cc2c(cc1NC(=O)CSc1nc3ccc(C)cc3[nH]1)oc1ccccc12	76.7*	-8.8	1.4	-2.5	2.8
Cn1cc(C2=C(c3ccc(Cl)cc3Cl)C(=O)NC2=O)c2ccccc21	86.4*	-7.2	-31.2	-4.0	2.6
COc1cccc(-c2ccc(C#N)c(OC(=O)c3ccc(Cl)cc3)n2)c1	79.9*	6.9	6.7	-7.6	-0.7
CSC(=O)NC12CC3CC(CC(C)(C3)C1)C2	78.5*	-11.9	8.8	-0.9	1.8
COc1ccc(N=C2S/C(=C\c3ccc(OCC(=O)O)cc3)C(=O)N2CCc2c[nH]c3ccccc23)cc1	-9.3	-0.8	8.9	-4.7	-1.6
CCOC(=O)c1ccc(NC(=S)N2CCN(C(=O)C3CCCO3)CC2)cc1 (stereo not given)	.	3.3	15.0	-6.1	-0.3
CCOCCn1c(SCc2ccc(C)cc2)nc2c1c(=O)[nH]c(=O)n2C	26.9	-15.5	-7.7	5.8	2.5
O=C(Cc1ccccc1)Nc1ccccc1Sc1ccccc1	15.5	-10.3	-4.1	-2.0	0.9
CC(C)c1nc(SCC(=O)Nc2nc3c(s2)CCCC3)c2ccccc2n1	65.9	-3.1	-169.8	-0.4	-0.7
SMILES	CHOP inhibitor	Jurkat NFkB inh	697 NFkB inh	UPR XBP1 act	CHOP UPR activ
CCOC(=O)c1nnn(-c2nonc2N)c1-c1ccc(OC)cc1	17.6	-8.6	0.8	-3.3	-1.3
COc1ccc2c(c1)-c1c(sn(-c3ccc(OC)c(OC)c3)c1=S)C(C)(C)N2	79.5*	-0.5	19.9	2.7	2.9
CC(NC(=S)Nc1ccc(Cl)cc1)C(c1ccccc1)N1CCOCC1 (stereo not given)	20.6	14.3	1.7	-2.6	-1.3
CCS(=O)(=O)N1Cc2ccccc2CC1C(=O)OCC(=O)Nc1ccc(SC(F)F)cc1 (stereo not given)	93.1*	4.0	9.1	0.4	-0.3
COc1ccc(-c2nc(CCl)cs2)cc1OC	-37.4	-23.5	-6.6	5.5	-2.6
Cc1nn(Cc2c(F)c(F)c(F)c(F)c2F)c(C)c1NC(=O)c1ccc(COc2ccc(Cl)cc2Cl)o1	70.2*	13.6	9.1	1.0	4.2
CC/C(=C\C1CCCCC1)C(NP(=O)(c1ccccc1)c1ccccc1)c1ccccc1 (stereo not given)	86.2*	23.3	6.6	5.2	0.8
O=C(/C=C/c1ccc(Cl)cc1Cl)c1nc2ccccc2[nH]1	29.2	-14.2	-3.4	-0.5	-1.6
COc1ccccc1COCC(O)CNCCc1ccc(C(F)(F)F)cc1 (stereo not given)	.	-32.4	-40.7	-2.5	8.7
COc1ccc(C(=O)/C=C/C(=O)N(CC(=O)NC2CCCCC2)Cc2ccccc2OC)c(O)c1	107.3*	.	.	.	.
COc1cccc(CNCc2ccc(SC)cc2)c1OC	37.1	5.8	-6.0	-2.6	-3.8
CCN(CC)C(=O)N1c2ccccc2CC(N(CC)CC)c2ccccc21 (stereo not given)	84.8*	-10.5	-9.4	-3.2	0.1
O=C(CCCOc1ccc(Cl)cc1Cl)N/N=C/c1ccc(Cl)cc1	56.9	3.3	13.8	-0.6	1.0
O=C(Nc1ccc(O)c2c(=O)cc(-c3ccccc3Cl)oc12)c1ccc(Cl)c(Cl)c1	94.3*	-21.3	-21.2	16.3	7.9
CC(=O)Nc1ccc(Nc2cc(C)nc3c(-c4ccc(Cl)cc4)c(C)nn23)cc1	84.3*	-5.3	2.1	2.9	1.9
CC(=O)Nc1ccc(S(=O)(=O)N2CCN(c3nc4ccccc4n3CC(C)C)CC2)cc1	.	-10.2	-18.3	-2.5	-0.1
O=[N+]([O-])c1ccc(N=Nc2c(Cl)cc(O)cc2Cl)cc1	102.3*	.	.	.	.
CN(C)CCCNC(=O)/C(=C\c1ccc(-c2ccc(Br)cc2)o1)NC(=O)c1ccccc1	81.2*	7.2	-5.8	0.1	2.1
CC(C)(C)NS(=O)(=O)c1ccc(NC(=O)C(Sc2ccccc2)c2ccccc2)cc1 (stereo not given)	75.1*	18.1	-7.7	2.3	0.4
CC(=O)c1cccc(Nc2nc(-c3cccnc3)cs2)c1	.	-111.0	-81.3	0.5	5.7
Fc1ccc(-n2c(Cc3ccccc3)nnc2SCc2nc(-c3cccs3)no2)cc1	75.2*	12.4	15.5	-2.6	0.1
CC(=O)c1cccc(NC(=O)CSc2nnc(-c3ccc(S(=O)(=O)N4CCCC4)cc3)o2)c1	-4.6	14.9	10.5	1.1	1.8
O=C(CN(Cc1ccco1)C(=O)c1ccc(Cl)cc1)Nc1ccc(Cl)c(Cl)c1	92.8*	4.2	9.5	-0.1	1.6

Bioassay records from PubChem BioAssay.
